{"source": "ChEMBL document CHEMBL4513216", "about": "“Probing the Open Global Health Chemical Diversity Library for Multistage-Active Starting Points for Next-Generation Antimalarials” (ACS Infect Dis, 2020)", "data": [{"assay": "Toxicity liver stage against HepG2, at 10uM", "assay_type": "cell-based", "design": "test concentration 10 uM, cell line HepG2-A16-CD81EGFP", "settings": "human, HepG2-A16-CD81EGFP cells; read-out: INHIBITION", "how_it_was_run": "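Uninfected HepG2-A16-CD81EGFP cells, 3 × 10^3 per well, 1536-well, plated on prespotted compound at 10 μM final, parasite-free screening media added to match infected plates; puromycin 10 μM positive, DMSO 0.5% negative; run in parallel with 48 h PbLuc assay at 37 °C, 5% CO2; viability by CellTiter-Glo luminescence, normalized to controls.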", "units": {"cytotoxicity at 10 µM": "%"}, "values": [{"smiles": "CN(C)S(=O)(=O)c1ccc(-c2nc(C#N)c(NC3CCCCC3)o2)o1", "cytotoxicity at 10 µM": -16}, {"smiles": "Cc1cc(C(=O)Nc2n[nH]c(C3CC3)n2)c2c(C)nn(C)c2n1", "cytotoxicity at 10 µM": 0.583}, {"smiles": "O=C(N1CCOCC1CO)C1(c2cccs2)CCCC1", "note": "(configuration not stated)", "cytotoxicity at 10 µM": 0.161}, {"smiles": "O=C(NCC(O)c1ccoc1)Nc1cccs1", "note": "(configuration not stated)", "cytotoxicity at 10 µM": -11.1}, {"smiles": "CCOC1CC2(CCN(C(=O)COC)CC2)c2cc(F)ccc21", "note": "(configuration not stated)", "cytotoxicity at 10 µM": -136}, {"smiles": "COCCN(C)C(=O)c1nc2c(s1)CCCN2S(C)(=O)=O", "cytotoxicity at 10 µM": -143}, {"smiles": "Cc1n[nH]c2c1C(c1ccsc1)SCC(=O)N2", "note": "(configuration not stated)", "cytotoxicity at 10 µM": 4.21}, {"smiles": "CN1CCc2c(C#N)c(NCc3ccco3)n3cnnc3c2C1", "cytotoxicity at 10 µM": -13.7}, {"smiles": "Cc1nn(CC(=O)N2CCN(Cc3cnn(C)c3C)CC2)cc1Cl", "cytotoxicity at 10 µM": -3.22}, {"smiles": "CN1CCCCC1(C)C(=O)N1CCC(c2ccccn2)CC1", "note": "(configuration not stated)", "cytotoxicity at 10 µM": 1.66}, {"smiles": "Cc1nc(CNC(=O)C(C)Oc2ccccc2F)no1", "note": "(configuration not stated)", "cytotoxicity at 10 µM": 5.43}, {"smiles": "CSc1nnc(CNC(=O)Nc2ccccc2Br)n1C", "cytotoxicity at 10 µM": 1.31}, {"smiles": "Cc1ccc(C(=O)NC2CCCN(S(C)(=O)=O)C2)c(=O)[nH]1", "note": "(configuration not stated)", "cytotoxicity at 10 µM": 10.6}, {"smiles": "Cc1ccc(CNC(=O)Nc2nncs2)n1C", "cytotoxicity at 10 µM": -0.545}, {"smiles": "Cc1cc(NC(=O)CO)nn1-c1ccc(Cl)cc1Cl", "cytotoxicity at 10 µM": -142}, {"smiles": "CN(Cc1nc(CS(C)(=O)=O)no1)c1ccccc1", "cytotoxicity at 10 µM": 4.04}, {"smiles": "COC(=O)CC1CSCCN1C(=O)CCc1c(C)nn(C)c1C", "note": "(configuration not stated)", "cytotoxicity at 10 µM": -2.65}, {"smiles": "COc1ccc(OCc2noc(CN(C)C3CCS(=O)(=O)C3)n2)cc1", "note": "(configuration not stated)", "cytotoxicity at 10 µM": 12.5}, {"smiles": "Cc1nnc(C(C)Nc2cccc(COCCc3ccccc3)c2)o1", "note": "(configuration not stated)", "cytotoxicity at 10 µM": -3.51}, {"smiles": "CC(C)(C)c1noc(CCC(=O)N2CCN(Cc3ccco3)CC2)n1", "cytotoxicity at 10 µM": 6.11}, {"smiles": "Cc1noc(C)c1CNC(=O)N1CCN(CC2CC2)CC1", "cytotoxicity at 10 µM": -6.48}, {"smiles": "COc1ccc(C2CCCN2Cc2nnnn2C2CC2)cc1OC", "note": "(configuration not stated)", "cytotoxicity at 10 µM": 2.49}, {"smiles": "C=C(C)CN(CC)C(=O)c1cc(F)ccc1N1CCN(C)CC1", "cytotoxicity at 10 µM": -1.18}, {"smiles": "CC(O)CN1CCC(CN(C)CCC(=O)NC2CCCCC2)CC1", "note": "(configuration not stated)", "cytotoxicity at 10 µM": 4.11}, {"smiles": "CCC1C(=O)NCCN1c1nccc(C)n1", "note": "(configuration not stated)", "cytotoxicity at 10 µM": 0.889}, {"smiles": "CC(NC1CCN(CC(=O)N(C)C)CC1)c1cnn(C(C)C)c1", "note": "(configuration not stated)", "cytotoxicity at 10 µM": -0.54}, {"smiles": "Cc1cc(C2CCCN(CC(=O)N3CCCc4ccccc43)C2)n[nH]1", "note": "(configuration not stated)", "cytotoxicity at 10 µM": -4.14}, {"smiles": "Cc1cnn(CCNCC(=O)N(C)C(C)c2ccccc2)c1", "note": "(configuration not stated)", "cytotoxicity at 10 µM": 8.83}, {"smiles": "COc1ccccc1C(C)(C)NC(=O)NCCC(=O)NC1CCCC1", "cytotoxicity at 10 µM": 8.42}, {"smiles": "CCS(=O)(=O)c1ccc(N2CCC(NC(C)=O)CC2)cc1", "cytotoxicity at 10 µM": 10.6}, {"smiles": "O=C(Cc1ccc(F)cc1)NCCNCC1CNc2ccnn2C1", "note": "(configuration not stated)", "cytotoxicity at 10 µM": -3.47}, {"smiles": "Cc1c(Br)cccc1C(=O)NC(C)CN1CCCC1=O", "note": "(configuration not stated)", "cytotoxicity at 10 µM": -1.58}, {"smiles": "CSc1ccc(C(CNC(=O)C2CC2)N2CCc3sccc3C2)cc1", "note": "(configuration not stated)", "cytotoxicity at 10 µM": -5.31}, {"smiles": "CC(C)c1nnc2sc(CC3CCS(=O)(=O)CC3)nn12", "cytotoxicity at 10 µM": 4.62}, {"smiles": "C[C@@H]1CN(CC(=O)NCc2ccccn2)C[C@]1(C)O", "cytotoxicity at 10 µM": -5.68}, {"smiles": "Cn1ncc2c(N3CC[C@H](O)C3)nc(-c3ccncc3)nc21", "cytotoxicity at 10 µM": 4.63}, {"smiles": "Cc1ccc2nc(C)c(C)c(C(=O)NCCCn3ccnn3)c2c1", "cytotoxicity at 10 µM": 17.8}, {"smiles": "Fc1cccc(C2(CNC3CCCNC3)CCOCC2)c1", "note": "(configuration not stated)", "cytotoxicity at 10 µM": 0.979}, {"smiles": "CCC(=O)NC(CC)c1ccccc1C", "note": "(configuration not stated)", "cytotoxicity at 10 µM": 5.14}, {"smiles": "CCOC(=O)c1sc2ccsc2c1CNC(=O)COC", "cytotoxicity at 10 µM": 1.51}, {"smiles": "Cc1cnn(CC2CCCN2C(=O)CCc2cscn2)c1", "note": "(configuration not stated)", "cytotoxicity at 10 µM": -11.9}, {"smiles": "c1cc(CNCC2OCCc3cn(CC4CCOCC4)nc32)ccn1", "note": "(configuration not stated)", "cytotoxicity at 10 µM": 3.68}, {"smiles": "CCN1C(=O)C(c2ccccc2)CC12CCN(CCO)CC2", "note": "(configuration not stated)", "cytotoxicity at 10 µM": 1.26}, {"smiles": "Cc1ccc(C(=O)N2C[C@@H]3OCCN(CCN4CCCC4)[C@@H]3C2)cn1", "cytotoxicity at 10 µM": 2.39}, {"smiles": "CN(C)C(=O)[C@@H]1C[C@@H]2CCN(Cc3nccs3)C[C@@H]2O1", "cytotoxicity at 10 µM": 2.67}, {"smiles": "COc1cc(N2CCC3(CCCN(C(=O)c4cccnc4)C3)C2)ncn1", "note": "(configuration not stated)", "cytotoxicity at 10 µM": -149}, {"smiles": "Cc1nc(CN2C[C@H]3C[C@H](C(=O)NCC4CC4)N(C)[C@H]3C2)cs1", "cytotoxicity at 10 µM": -5.13}]}]}
